Experimental data from ChEMBL document CHEMBL2331160, “Trimeric hemibastadin congener from the marine sponge Ianthella basta” (J Nat Prod, 2013).
Values belong to the compound of their own block, whether it stands above or below them. Active and inactive are the calls of the source. The rule behind the calls is not given here.

Tests used:
L5178Y = test: Cytotoxicity against mouse L5178Y cells assessed as inhibition of cell proliferation by MTT assay; type: functional, cell-based
[1] = target: Epidermal growth factor receptor (Homo sapiens, UniProt P00533); test: Inhibition of EGFR (unknown origin)
Summary of the method: (§1)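 Biochemical (cell-free) assay within a panel of 24 protein kinases. Results reported as IC50 values. Procedure as described in earlier work.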

[2] = target: Cyclin-dependent kinase 4/cyclin D1 (Homo sapiens, UniProt P11802); test: Inhibition of CDK4/cyclin-D1 (unknown origin); type: protein-complex assay; summary of the method: as §1
Aurora kinase B = Aurora kinase B (Homo sapiens, UniProt Q96GD4); test: Inhibition of aurora-B (unknown origin); summary of the method: as §1
[3] = target: Receptor tyrosine-protein kinase erbB-2 (Homo sapiens, UniProt P04626); test: Inhibition of ERBB2 (unknown origin); summary of the method: as §1
Aurora kinase A = target: T1, Aurora kinase A (Homo sapiens, UniProt O14965); test: Inhibition of aurora-A (unknown origin); summary of the method: as §1
T1 sequence (O14965 whole entry): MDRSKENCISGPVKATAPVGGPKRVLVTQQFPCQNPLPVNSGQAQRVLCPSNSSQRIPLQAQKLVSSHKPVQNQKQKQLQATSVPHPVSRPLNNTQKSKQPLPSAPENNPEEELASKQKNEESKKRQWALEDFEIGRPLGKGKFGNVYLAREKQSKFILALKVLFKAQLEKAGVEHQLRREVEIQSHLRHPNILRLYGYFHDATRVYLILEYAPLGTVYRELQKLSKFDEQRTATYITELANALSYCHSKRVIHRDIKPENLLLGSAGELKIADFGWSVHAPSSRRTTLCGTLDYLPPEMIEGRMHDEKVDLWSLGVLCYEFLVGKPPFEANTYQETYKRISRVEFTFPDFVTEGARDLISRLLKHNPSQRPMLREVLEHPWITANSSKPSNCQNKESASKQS

[4] = target: T2, Serine/threonine-protein kinase PLK4 (Homo sapiens, UniProt O00444); test: Inhibition of SAK (unknown origin); summary of the method: as §1
T2 sequence (O00444 whole entry): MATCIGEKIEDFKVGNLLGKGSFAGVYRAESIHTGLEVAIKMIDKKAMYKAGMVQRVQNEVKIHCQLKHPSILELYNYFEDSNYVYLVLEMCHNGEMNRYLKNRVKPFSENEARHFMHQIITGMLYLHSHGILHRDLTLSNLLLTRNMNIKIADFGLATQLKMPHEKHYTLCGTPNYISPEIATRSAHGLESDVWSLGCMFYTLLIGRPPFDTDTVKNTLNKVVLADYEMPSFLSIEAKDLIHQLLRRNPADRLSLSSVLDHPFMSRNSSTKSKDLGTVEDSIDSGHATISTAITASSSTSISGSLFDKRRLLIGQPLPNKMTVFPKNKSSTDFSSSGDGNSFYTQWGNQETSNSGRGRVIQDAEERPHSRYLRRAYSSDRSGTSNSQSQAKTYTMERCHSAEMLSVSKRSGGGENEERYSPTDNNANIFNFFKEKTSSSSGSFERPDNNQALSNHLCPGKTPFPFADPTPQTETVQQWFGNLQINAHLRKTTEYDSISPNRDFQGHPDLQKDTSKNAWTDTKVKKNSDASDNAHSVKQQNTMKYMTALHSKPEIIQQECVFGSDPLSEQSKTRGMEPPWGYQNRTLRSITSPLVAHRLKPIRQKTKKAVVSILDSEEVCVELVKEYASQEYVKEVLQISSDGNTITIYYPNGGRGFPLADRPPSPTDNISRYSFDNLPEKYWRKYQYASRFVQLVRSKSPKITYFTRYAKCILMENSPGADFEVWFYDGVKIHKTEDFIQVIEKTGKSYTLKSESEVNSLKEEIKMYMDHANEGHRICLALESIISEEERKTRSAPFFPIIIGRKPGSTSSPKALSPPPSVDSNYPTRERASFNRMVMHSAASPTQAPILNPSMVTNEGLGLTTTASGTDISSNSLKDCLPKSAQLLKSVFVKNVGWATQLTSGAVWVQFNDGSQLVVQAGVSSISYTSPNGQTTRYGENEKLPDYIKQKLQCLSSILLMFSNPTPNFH

[5] = target: T3, NUAK family SNF1-like kinase 1 (Homo sapiens, UniProt O60285); test: Inhibition of ARK5 (unknown origin); summary of the method: as §1
T3 sequence (O60285 whole entry): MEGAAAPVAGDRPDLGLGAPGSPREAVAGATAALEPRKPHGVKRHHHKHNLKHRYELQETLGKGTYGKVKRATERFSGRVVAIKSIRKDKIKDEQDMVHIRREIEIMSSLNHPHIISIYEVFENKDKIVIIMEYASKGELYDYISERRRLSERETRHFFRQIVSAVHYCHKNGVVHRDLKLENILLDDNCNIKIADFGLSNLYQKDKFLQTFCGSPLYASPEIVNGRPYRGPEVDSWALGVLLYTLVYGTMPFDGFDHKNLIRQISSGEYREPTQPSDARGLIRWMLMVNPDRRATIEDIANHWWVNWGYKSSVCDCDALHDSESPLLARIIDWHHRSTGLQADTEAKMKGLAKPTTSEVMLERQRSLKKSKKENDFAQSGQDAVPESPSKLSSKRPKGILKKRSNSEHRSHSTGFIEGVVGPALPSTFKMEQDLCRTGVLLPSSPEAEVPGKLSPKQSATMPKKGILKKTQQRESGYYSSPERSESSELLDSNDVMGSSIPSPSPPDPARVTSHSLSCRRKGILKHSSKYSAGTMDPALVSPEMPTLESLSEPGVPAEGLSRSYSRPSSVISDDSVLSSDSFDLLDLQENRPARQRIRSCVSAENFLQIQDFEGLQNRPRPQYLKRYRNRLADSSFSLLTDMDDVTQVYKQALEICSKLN

[6] = target: Serine/threonine-protein kinase PLK1 (Homo sapiens, UniProt P53350); test: Inhibition of PLK1 (unknown origin); summary of the method: as §1
[7] = target: Vascular endothelial growth factor receptor 2 (Homo sapiens, UniProt P35968); test: Inhibition of VEGFR2 (unknown origin); summary of the method: as §1
[8] = target: Proto-oncogene tyrosine-protein kinase Src (Homo sapiens, UniProt P12931); test: Inhibition of SRC (unknown origin); summary of the method: as §1
[9] = target: Serine/threonine-protein kinase B-raf (Homo sapiens, UniProt P15056, V600E); test: Inhibition of B-RAF V600E mutant (unknown origin); summary of the method: as §1
[10] = target: Hepatocyte growth factor receptor (Homo sapiens, UniProt P08581); test: Inhibition of MET (unknown origin); summary of the method: as §1
Insulin receptor = Insulin receptor (Homo sapiens, UniProt P06213); test: Inhibition of INSR (unknown origin); summary of the method: as §1
[11] = target: T4, Receptor-type tyrosine-protein kinase FLT3 (Homo sapiens, UniProt P36888); test: Inhibition of FLT3 (unknown origin)
T4 sequence (P36888 whole entry): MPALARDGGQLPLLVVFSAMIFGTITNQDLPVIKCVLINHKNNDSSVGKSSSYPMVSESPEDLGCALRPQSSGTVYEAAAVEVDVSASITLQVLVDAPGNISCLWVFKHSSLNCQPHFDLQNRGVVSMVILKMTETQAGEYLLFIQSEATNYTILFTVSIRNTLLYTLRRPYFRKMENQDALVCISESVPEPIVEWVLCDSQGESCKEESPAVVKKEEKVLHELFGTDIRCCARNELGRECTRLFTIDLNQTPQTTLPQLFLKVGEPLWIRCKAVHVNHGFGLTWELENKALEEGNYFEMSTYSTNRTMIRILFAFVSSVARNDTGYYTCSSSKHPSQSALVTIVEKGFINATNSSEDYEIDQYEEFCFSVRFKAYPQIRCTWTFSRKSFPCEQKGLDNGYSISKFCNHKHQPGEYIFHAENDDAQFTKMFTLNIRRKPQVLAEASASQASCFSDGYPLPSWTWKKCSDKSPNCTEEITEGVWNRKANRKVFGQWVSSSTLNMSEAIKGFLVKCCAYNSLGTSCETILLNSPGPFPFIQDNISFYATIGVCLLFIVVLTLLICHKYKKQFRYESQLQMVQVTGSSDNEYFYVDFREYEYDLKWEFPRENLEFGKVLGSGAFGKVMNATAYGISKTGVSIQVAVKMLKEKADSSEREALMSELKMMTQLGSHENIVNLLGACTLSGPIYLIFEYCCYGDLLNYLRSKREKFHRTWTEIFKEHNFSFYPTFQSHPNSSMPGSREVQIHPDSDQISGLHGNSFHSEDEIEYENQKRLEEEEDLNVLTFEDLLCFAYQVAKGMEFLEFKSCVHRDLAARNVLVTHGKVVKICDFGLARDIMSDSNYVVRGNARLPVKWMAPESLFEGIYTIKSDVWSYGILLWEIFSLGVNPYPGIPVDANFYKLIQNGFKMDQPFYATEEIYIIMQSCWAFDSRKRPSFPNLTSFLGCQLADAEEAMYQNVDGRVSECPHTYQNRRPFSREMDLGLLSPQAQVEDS
Summary of the method: (§2)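 Biochemical (cell-free) assay using a panel of 24 protein kinases. The read-out was the IC50.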

Angiopoietin-1 receptor = Angiopoietin-1 receptor (Homo sapiens, UniProt Q02763); test: Inhibition of TIE2 (unknown origin); summary of the method: as §1
[12] = target: Cyclin-dependent kinase 2/cyclin A (Homo sapiens, UniProt P24941); test: Inhibition of CDK2/cyclin-A (unknown origin); type: protein-complex assay; summary of the method: as §1
[13] = target: Vascular endothelial growth factor receptor 3 (Homo sapiens, UniProt P35916); test: Inhibition of VEGFR3 (unknown origin); summary of the method: as §1
[14] = target: Platelet-derived growth factor receptor beta (Homo sapiens, UniProt P09619); test: Inhibition of PDGFR-beta (unknown origin)
[15] = target: Mitogen-activated protein kinase kinase kinase 8 (Homo sapiens, UniProt P41279); test: Inhibition of COT (unknown origin); summary of the method: as §2
Ephrin type-B receptor 4 = Ephrin type-B receptor 4 (Homo sapiens, UniProt P54760); test: Inhibition of EPHB4 (unknown origin); summary of the method: as §1
Focal adhesion kinase 1 = Focal adhesion kinase 1 (Homo sapiens, UniProt Q05397); test: Inhibition of FAK (unknown origin); summary of the method: as §1
[16] = target: Insulin-like growth factor 1 receptor (Homo sapiens, UniProt P08069); test: Inhibition of IGF1R (unknown origin); summary of the method: as §1

Epidermal growth factor receptor, sequence (P00533 whole entry): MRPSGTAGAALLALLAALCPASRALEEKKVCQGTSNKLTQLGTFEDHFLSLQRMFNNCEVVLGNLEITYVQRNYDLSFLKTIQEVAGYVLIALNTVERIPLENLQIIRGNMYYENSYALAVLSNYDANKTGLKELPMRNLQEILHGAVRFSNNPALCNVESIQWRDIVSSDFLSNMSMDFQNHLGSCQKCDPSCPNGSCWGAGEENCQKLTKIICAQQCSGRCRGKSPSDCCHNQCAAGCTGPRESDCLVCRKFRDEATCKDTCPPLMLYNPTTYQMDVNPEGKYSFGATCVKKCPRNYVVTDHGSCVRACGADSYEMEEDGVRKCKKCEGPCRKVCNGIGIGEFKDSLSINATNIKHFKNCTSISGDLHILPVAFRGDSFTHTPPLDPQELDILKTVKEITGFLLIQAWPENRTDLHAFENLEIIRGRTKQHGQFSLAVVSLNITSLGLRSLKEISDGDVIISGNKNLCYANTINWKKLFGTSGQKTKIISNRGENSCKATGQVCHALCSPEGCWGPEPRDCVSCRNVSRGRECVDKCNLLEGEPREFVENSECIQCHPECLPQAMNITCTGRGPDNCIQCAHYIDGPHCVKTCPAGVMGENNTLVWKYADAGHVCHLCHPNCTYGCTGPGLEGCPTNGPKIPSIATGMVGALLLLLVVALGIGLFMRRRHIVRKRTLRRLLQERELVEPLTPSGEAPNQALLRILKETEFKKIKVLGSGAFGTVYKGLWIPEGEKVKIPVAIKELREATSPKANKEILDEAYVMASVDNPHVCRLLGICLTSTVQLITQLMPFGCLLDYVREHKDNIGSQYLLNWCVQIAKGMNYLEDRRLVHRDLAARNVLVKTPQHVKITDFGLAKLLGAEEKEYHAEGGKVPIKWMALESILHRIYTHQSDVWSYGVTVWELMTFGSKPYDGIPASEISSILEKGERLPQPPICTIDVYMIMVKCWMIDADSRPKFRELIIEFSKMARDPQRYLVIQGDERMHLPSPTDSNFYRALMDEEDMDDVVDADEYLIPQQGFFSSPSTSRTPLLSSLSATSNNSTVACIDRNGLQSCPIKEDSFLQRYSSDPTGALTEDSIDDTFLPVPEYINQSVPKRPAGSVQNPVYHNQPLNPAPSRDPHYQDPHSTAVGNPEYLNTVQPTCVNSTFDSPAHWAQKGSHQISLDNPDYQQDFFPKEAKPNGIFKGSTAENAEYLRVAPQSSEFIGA
Receptor tyrosine-protein kinase erbB-2, sequence (P04626 whole entry): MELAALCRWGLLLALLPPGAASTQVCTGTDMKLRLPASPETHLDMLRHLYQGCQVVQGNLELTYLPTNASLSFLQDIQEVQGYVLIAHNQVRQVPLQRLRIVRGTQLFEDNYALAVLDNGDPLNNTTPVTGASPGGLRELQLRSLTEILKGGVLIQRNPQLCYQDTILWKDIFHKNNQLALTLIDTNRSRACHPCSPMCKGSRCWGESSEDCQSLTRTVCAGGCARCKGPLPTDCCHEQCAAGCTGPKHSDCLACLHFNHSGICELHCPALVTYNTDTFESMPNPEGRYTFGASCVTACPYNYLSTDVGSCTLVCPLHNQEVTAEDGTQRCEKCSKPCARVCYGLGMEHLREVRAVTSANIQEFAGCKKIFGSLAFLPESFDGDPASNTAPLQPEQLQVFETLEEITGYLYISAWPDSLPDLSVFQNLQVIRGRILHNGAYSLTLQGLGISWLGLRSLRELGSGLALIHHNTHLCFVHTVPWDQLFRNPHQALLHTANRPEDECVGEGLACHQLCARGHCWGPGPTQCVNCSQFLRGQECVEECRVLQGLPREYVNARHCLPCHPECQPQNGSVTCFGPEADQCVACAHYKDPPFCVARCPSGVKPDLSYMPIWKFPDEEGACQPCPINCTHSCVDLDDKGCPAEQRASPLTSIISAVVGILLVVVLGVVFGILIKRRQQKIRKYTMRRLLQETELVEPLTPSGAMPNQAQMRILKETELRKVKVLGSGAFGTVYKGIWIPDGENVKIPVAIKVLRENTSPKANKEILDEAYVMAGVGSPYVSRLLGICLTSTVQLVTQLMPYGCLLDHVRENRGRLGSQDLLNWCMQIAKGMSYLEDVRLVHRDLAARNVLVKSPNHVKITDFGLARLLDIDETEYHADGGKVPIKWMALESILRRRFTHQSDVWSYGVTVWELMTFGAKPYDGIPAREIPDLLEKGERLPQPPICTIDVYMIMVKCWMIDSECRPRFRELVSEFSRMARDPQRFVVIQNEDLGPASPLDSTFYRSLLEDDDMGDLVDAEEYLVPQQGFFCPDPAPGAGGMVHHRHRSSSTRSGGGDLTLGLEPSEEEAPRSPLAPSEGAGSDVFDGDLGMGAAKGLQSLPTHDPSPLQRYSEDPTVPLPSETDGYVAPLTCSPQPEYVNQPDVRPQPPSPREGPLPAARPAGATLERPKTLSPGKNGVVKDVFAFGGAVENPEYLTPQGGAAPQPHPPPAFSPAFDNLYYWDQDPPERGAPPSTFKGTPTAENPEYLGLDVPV
Aurora kinase B, sequence (Q96GD4 whole entry): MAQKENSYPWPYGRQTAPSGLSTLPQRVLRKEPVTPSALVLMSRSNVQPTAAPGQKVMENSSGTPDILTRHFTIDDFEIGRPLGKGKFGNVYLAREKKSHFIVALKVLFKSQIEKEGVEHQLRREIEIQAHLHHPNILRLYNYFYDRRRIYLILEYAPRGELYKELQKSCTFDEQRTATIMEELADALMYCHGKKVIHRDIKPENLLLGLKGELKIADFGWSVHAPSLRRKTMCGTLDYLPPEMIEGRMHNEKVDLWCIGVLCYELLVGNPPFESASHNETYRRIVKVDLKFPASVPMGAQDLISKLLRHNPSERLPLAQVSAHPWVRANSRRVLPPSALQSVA
Cyclin-dependent kinase 4/cyclin D1, sequence (P11802 whole entry): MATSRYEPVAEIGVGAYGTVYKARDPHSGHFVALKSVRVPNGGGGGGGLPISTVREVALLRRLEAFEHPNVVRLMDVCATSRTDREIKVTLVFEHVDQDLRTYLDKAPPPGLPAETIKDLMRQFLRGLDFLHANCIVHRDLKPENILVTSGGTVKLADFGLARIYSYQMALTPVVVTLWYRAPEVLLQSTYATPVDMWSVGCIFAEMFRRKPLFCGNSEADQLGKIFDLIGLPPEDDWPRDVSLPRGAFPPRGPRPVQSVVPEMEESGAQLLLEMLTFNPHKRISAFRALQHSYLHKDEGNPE
Cyclin-dependent kinase 4/cyclin D1, sequence (P24385 whole entry, further chain): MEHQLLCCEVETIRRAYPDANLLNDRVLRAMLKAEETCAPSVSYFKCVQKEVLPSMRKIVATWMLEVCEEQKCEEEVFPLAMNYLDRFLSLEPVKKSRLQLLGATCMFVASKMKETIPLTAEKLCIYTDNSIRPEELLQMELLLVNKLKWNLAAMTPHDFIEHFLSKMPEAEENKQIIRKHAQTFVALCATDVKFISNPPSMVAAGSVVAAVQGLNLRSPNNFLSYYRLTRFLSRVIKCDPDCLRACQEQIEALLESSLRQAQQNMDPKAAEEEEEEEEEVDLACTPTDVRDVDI
Angiopoietin-1 receptor, sequence (Q02763 whole entry): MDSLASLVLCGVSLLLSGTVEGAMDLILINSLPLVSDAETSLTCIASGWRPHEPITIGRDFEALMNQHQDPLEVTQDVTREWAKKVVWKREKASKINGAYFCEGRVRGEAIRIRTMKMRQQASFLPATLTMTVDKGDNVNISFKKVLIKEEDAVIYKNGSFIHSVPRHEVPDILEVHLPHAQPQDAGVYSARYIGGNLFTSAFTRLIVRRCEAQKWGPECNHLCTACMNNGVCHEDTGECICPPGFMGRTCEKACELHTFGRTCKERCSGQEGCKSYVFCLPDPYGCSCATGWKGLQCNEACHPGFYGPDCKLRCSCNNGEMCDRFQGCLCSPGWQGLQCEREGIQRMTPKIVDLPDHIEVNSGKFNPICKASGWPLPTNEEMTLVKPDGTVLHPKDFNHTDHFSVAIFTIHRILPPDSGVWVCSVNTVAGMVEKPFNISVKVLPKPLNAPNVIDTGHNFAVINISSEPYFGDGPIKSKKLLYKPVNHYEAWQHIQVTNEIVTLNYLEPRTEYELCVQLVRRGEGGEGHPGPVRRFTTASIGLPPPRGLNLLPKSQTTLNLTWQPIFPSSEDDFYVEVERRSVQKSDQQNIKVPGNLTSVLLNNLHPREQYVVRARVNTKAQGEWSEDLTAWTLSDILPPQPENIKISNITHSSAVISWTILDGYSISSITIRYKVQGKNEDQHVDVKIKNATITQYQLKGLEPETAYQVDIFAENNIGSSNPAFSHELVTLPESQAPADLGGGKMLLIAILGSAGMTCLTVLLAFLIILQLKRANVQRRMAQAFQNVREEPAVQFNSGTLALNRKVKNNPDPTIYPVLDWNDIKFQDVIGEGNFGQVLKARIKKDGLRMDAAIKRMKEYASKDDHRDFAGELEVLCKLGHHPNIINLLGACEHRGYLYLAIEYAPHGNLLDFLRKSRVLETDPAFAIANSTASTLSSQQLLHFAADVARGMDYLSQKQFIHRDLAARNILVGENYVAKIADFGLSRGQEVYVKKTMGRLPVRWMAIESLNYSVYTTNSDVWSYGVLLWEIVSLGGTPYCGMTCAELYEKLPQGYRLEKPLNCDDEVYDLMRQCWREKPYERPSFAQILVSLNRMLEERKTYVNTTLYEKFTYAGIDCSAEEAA
Mitogen-activated protein kinase kinase kinase 8, sequence (P41279 whole entry): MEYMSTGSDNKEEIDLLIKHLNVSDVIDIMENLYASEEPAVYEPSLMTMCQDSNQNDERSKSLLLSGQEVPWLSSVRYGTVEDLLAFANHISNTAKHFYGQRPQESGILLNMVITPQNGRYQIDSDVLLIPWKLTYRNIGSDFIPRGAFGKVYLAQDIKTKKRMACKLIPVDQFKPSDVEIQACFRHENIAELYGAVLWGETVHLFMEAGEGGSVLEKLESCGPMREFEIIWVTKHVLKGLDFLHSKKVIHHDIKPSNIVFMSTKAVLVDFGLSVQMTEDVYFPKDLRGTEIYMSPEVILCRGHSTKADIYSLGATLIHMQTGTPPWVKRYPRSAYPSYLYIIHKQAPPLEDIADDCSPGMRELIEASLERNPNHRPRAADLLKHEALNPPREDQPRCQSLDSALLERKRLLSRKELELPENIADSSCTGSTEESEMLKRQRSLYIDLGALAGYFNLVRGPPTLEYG

Compound: O=C1N/C=C/c2ccc(c(Br)c2)Oc2cc(ccc2O)CCNC(=O)/C(=N/O)Cc2cc(Br)c(c(Br)c2)Oc2cc(cc(Br)c2O)C/C1=N\O [BASTADIN 11]
- IC50 (L5178Y): 3700 nM

- IC50 [1]: 2900 nM
- IC50 [2]: 4000 nM
- IC50 (Aurora kinase B): 1600 nM
- IC50 [3]: 4500 nM
- IC50 (Aurora kinase A): 1300 nM
Compound: O=C1NCCc2ccc(O)c(c2)Oc2c(Br)cc(cc2Br)CCNC(=O)/C(=N/O)Cc2cc(Br)c(O)c(c2)Oc2c(Br)cc(cc2Br)C/C1=N\O [BASTADIN 16]
- IC50 (L5178Y): 1900 nM

- IC50 [4]: 700 nM
- IC50 [1]: 600 nM
- IC50 [5]: 1700 nM
- IC50 [6]: 6400 nM
- IC50 [7]: 600 nM
- IC50 [2]: 1400 nM
- IC50 [8]: 700 nM
- IC50 [9]: 1700 nM
- IC50 [10]: 800 nM
- IC50 (Insulin receptor): 1400 nM
- IC50 [11]: 1400 nM
- IC50 (Angiopoietin-1 receptor): 600 nM
- IC50 (Aurora kinase B): 2300 nM
- IC50 [3]: 2100 nM
- IC50 (Aurora kinase A): 2600 nM
- IC50 [12]: 6500 nM
- IC50 [13]: 1600 nM
- IC50 [14]: 4000 nM
- IC50 [15]: 1300 nM
- IC50 (Ephrin type-B receptor 4): 3400 nM
- IC50 (Focal adhesion kinase 1): 3500 nM
- IC50 [16]: 1000 nM
Compound: O=C(NCCc1ccc(O)c(Br)c1)/C(Cc1cc(Br)c(O)c(Oc2ccc(CCNC(=O)/C(Cc3cc(Br)c(O)c(-c4cc(C/C(=N\O)C(=O)NCCc5ccc(O)c(Br)c5)cc(Br)c4O)c3)=N/O)cc2Br)c1)=N/O [SESQUIBASTADIN 1]
- inhibition (L5178Y): inactive
